ChEMBL document CHEMBL4014311, “Discovery of a Hepatitis C Virus NS5B Replicase Palm Site Allosteric Inhibitor (BMS-929075) Advanced to Phase 1 Clinical Studies” (J Med Chem, 2017)
The source made the active and inactive calls. No cut-off for these calls is given here.

Legend:
[1] = Protein binding in rat serum; type: ADME, cell-free; details: read-out: PB (converted)
[2] = Oral bioavailability in Sprague-Dawley rat at 6 mg/kg using docusate sodium/methocel/water formulation by LC/MS/MS analysis; type: ADME, organism-based; details: in vivo
Method in brief: (§1)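 Rats were fasted overnight and gavaged with a suspension of spray-dried dispersion (10% w/w drug loading in 0.02:0.5:99.48 docusate/methocel/water), n = 3 per group. Serial EDTA plasma was taken predose to 24 h and assayed by LC/MS/MS. Analysis was noncompartmental: Cmax observed, AUC by linear/log trapezoids, F from dose-normalized PO versus IV AUC.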

Hepatitis C virus [3] = experiment: Antiviral activity against HCV genotype 6a infected in human HuH7 cells after 3 days by luciferase reporter assay; type: functional, cell-based, Hepacivirus hominis; details: Huh-7, 72 h
[4] = Cmax in Sprague-Dawley rat at 6 mg/kg, po administered via gavage using docusate sodium/methocel/water formulation by LC/MS/MS analysis; type: ADME, organism-based; set-up: dose 6 mg/kg, route oral; details: in vivo; method in brief: as §1
[5] = Volume of distribution at steady state in Sprague-Dawley rat at 2 mg/kg, iv by LC/MS/MS analysis; type: ADME, organism-based; details: Sprague-Dawley, in vivo, read-out: Vdss
Method in brief: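 Rats received a 2 mg/kg IV dose in 90:10 PEG-400/ethanol as a 10 min constant-rate jugular infusion. Blood collected predose and at 10, 15, 30, 45, 60 min and 2, 4, 6, 8, 24 h; n = 3. Plasma analyzed by LC/MS/MS. Vss derived by noncompartmental analysis of IV data.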

[6] = Lipophilicity, log D of the compound by shake flask method; type: physicochemical; details: octanol/water
[7] = Protein binding in dog serum; type: ADME, cell-free, Canis lupus familiaris; details: read-out: PB (converted)
[8] = target: Voltage-dependent L-type calcium channel subunit alpha-1C (Homo sapiens, UniProt Q13936); experiment: Inhibition of Cav1.2 (unknown origin)
Sequence of Voltage-dependent L-type calcium channel subunit alpha-1C (Q13936 whole entry): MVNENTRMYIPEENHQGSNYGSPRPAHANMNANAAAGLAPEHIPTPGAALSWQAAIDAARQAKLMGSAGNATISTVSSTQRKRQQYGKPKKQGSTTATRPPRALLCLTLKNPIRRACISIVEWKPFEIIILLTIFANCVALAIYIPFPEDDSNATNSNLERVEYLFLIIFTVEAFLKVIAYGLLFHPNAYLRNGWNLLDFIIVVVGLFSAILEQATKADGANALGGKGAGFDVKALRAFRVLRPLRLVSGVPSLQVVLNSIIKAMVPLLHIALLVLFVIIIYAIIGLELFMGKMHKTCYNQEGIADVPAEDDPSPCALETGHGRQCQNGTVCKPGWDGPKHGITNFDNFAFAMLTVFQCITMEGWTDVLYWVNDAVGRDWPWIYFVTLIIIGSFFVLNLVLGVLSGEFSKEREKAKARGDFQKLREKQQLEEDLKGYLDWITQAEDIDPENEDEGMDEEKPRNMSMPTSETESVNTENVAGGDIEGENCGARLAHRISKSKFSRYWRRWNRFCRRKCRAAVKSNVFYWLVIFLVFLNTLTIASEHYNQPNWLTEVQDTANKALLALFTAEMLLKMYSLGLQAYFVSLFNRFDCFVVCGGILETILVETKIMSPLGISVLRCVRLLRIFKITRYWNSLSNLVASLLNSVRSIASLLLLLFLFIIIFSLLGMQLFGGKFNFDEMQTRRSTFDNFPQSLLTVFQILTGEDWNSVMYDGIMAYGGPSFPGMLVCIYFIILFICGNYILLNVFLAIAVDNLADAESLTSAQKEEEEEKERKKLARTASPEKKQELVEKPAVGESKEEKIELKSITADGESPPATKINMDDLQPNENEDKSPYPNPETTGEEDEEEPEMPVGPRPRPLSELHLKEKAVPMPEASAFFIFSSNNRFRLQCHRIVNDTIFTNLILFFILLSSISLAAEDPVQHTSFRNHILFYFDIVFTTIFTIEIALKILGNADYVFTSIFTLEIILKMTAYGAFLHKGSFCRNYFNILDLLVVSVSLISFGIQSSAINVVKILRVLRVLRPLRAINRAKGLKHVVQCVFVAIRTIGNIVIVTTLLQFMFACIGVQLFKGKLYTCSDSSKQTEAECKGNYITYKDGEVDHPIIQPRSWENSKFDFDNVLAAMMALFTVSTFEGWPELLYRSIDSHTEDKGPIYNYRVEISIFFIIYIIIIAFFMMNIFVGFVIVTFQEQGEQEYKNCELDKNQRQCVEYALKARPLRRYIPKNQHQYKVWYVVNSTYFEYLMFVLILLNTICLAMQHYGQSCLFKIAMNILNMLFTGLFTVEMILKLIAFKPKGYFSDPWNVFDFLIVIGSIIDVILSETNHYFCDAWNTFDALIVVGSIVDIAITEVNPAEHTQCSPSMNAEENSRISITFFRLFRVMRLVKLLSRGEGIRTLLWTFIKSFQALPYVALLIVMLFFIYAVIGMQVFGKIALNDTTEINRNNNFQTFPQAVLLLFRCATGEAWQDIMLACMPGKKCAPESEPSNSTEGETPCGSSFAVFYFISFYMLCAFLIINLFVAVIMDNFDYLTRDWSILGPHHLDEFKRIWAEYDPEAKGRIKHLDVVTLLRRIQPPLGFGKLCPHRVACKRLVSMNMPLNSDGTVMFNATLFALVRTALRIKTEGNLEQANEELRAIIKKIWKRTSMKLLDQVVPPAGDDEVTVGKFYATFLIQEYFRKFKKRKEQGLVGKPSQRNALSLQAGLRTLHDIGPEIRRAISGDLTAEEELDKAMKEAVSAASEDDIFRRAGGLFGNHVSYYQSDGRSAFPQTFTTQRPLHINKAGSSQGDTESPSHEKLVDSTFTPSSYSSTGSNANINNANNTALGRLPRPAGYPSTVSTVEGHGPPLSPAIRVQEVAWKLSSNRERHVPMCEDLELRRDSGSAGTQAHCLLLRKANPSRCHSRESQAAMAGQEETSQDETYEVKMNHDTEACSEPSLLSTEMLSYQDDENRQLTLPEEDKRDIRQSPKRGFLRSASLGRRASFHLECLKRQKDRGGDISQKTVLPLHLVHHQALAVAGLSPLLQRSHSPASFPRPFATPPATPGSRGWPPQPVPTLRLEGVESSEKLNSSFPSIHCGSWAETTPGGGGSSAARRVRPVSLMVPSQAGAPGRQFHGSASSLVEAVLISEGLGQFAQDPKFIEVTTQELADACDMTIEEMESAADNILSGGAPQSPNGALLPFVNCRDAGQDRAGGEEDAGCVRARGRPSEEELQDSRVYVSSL

Hepatitis C virus [9] = experiment: Antiviral activity against HCV genotype 1b infected in human HuH7 cells co-treated with daclatasvir/asunaprevir after 3 days by luciferase reporter assay; type: functional, cell-based; details: Hepacivirus hominis
[10] = Half life in Sprague-Dawley rat at 2 mg/kg,iv by LC/MS/MS analysis; type: ADME, organism-based; details: Sprague-Dawley, in vivo
Method in brief: (§2)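 A 10 min constant-rate jugular vein infusion was given in 90:10 PEG-400/ethanol (v/v), n = 3 rats. Plasma was sampled predose and at 10, 15, 30, 45, 60 min and 2, 4, 6, 8, 24 h, then assayed by LC/MS/MS. Clearance and apparent terminal t1/2 were estimated by noncompartmental analysis.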

[11] = Cytotoxicity against human HepG2 cells; type: cell-based
[12] = Inhibition of HCV genotype 1b NS5B replicase C316N mutant infected in human HuH7 cells assessed as reduction of viral replication after 3 days by luciferase reporter assay; type: cell-based, Hepatitis C virus subtype 1b; details: Hepatitis C virus, Huh-7, 72 h
[13] = Tmax in Sprague-Dawley rat at 6 mg/kg, po administered via gavage using docusate sodium/methocel/water formulation by LC/MS/MS analysis; type: ADME, organism-based; details: in vivo
Method in brief: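 Fasted rats gavaged at 6 mg/kg with a spray-dried dispersion suspension (10% w/w drug loading in 0.02:0.5:99.48 docusate/methocel/water). Serial plasma samples predose and at 15, 30, 45, 60 min and 2, 4, 6, 8, 24 h; n = 3. Plasma analyzed by LC/MS/MS. Tmax read directly from observed concentrations.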

Hepatitis C virus [14] = experiment: Antiviral activity against HCV genotype 2b infected in human HuH7 cells after 3 days by luciferase reporter assay; type: functional, cell-based, Hepacivirus hominis; details: Huh-7, 72 h
[15] = Clearance in Sprague-Dawley rat at 2 mg/kg, iv by LC/MS/MS analysis; type: ADME, organism-based; details: in vivo; method in brief: as §2
Homo sapiens [16] = experiment: Toxicity in human up to 400 mg, po administered as single dose; details: in vivo
[17] = Cytotoxicity against primary human hepatocytes; type: cell-based, Hepatocyte
Hepatitis C virus [18] = experiment: Antiviral activity against HCV genotype 4a infected in human HuH7 cells after 3 days by luciferase reporter assay; type: functional, cell-based, Hepacivirus hominis; details: Huh-7, 72 h
[19] = Ratio of drug uptake in Sprague-Dawley rat liver to plasma at 6 mg/kg, po administered via gavage after 24 hrs by LC/MS/MS analysis; type: ADME, organism-based
Method in brief: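 Rats fasted overnight, then dosed by gavage at 6 mg/kg in 90:10 PEG-400/ethanol (v/v). Plasma sampled serially from cannula into EDTA tubes predose and at 15, 30, 45, 60 min and 2, 4, 6, 8, 24 h; n = 3. Livers removed at 6 h (satellite animals) and 24 h, homogenized in 80% acetonitrile/HBSS, assayed by LC/MS/MS. Tmax taken directly from observed data.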

[20] = target: Voltage-gated inwardly rectifying potassium channel KCNH2 (Homo sapiens, UniProt Q12809); experiment: Inhibition of human ERG by thallium flux assay
Sequence of Voltage-gated inwardly rectifying potassium channel KCNH2 (Q12809 whole entry): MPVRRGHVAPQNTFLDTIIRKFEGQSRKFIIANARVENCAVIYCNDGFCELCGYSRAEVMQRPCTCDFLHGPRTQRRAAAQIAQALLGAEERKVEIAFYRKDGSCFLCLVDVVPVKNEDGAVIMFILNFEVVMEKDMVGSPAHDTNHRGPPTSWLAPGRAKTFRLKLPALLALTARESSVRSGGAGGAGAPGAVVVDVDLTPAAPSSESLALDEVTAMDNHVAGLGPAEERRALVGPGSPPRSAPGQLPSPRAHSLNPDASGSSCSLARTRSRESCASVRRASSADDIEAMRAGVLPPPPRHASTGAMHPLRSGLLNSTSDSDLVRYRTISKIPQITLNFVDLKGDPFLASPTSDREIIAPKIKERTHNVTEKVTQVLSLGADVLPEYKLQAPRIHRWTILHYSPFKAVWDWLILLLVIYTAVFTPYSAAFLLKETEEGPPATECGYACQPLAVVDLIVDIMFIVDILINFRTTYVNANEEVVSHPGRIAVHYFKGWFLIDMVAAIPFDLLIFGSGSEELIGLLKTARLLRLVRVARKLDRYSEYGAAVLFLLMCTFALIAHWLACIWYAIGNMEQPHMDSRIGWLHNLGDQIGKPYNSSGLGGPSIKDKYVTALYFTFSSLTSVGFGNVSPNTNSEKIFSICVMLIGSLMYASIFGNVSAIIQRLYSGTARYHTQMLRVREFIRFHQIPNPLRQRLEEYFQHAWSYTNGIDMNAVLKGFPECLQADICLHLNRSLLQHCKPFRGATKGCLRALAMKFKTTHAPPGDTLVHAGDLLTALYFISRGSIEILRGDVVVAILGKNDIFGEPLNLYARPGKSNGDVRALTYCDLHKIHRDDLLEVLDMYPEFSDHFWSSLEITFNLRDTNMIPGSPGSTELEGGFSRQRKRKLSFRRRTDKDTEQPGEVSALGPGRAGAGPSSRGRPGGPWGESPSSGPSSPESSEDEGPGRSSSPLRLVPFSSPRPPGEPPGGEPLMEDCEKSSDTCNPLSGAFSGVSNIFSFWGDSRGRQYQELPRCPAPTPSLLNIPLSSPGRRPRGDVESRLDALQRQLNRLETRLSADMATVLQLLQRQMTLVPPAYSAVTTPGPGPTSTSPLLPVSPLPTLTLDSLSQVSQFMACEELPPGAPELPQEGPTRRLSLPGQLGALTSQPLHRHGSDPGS

[21] = Effective permeability across apical to basolateral side in human Caco2 cells; type: ADME, cell-based; details: Caco-2, read-out: Peff
[22] = Drug uptake in Sprague-Dawley rat liver at 6 mg/kg, po administered via gavage after 24 hrs by LC/MS/MS analysis; type: ADME, organism-based; details: read-out: Drug uptake
Method in brief: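 Fasted rats were dosed orally in 90:10 PEG-400/ethanol; 6 h livers came from satellite animals. In the screening variant, n = 2 and plasma was taken to 6 h with livers at the terminal point. Livers were rinsed, blotted, weighed and homogenized in 2 volumes of 80% acetonitrile in HBSS per gram, then centrifuged. Supernatant and plasma were analysed by LC/MS/MS.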

[23] = Ratio of plasma concentration in human at 25 mg up to 14 days to EC50 for HCV genotype 1b NS5B C316N mutant infected in human HuH7 cells
Method in brief: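 Randomized, double-blind, placebo-controlled Phase I multiple ascending dose study in healthy volunteers. Oral amorphous solid dispersion formulation, 30% drug loading, given daily for 14 days at doses up to 400 mg/day. Human plasma exposure was measured and set against the replicon EC50.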

[24] = Ratio of plasma concentration in human at 25 mg/day administered as single dose to EC50 for HCV genotype 1b NS5B C316N mutant infected in human HuH7 cells
Method in brief: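 Randomized, double-blind, placebo-controlled Phase I single ascending dose study in healthy volunteers. Single oral dose of an amorphous solid dispersion formulation with 30% drug loading, at doses up to 400 mg. Human plasma exposure was measured and set against the replicon EC50.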

Cytochrome P450 3A4 = Cytochrome P450 3A4 (Homo sapiens, UniProt P08684); experiment: Inhibition of microsomal CYP3A4 (unknown origin); type: ADME
Sequence of Cytochrome P450 3A4 (P08684 whole entry): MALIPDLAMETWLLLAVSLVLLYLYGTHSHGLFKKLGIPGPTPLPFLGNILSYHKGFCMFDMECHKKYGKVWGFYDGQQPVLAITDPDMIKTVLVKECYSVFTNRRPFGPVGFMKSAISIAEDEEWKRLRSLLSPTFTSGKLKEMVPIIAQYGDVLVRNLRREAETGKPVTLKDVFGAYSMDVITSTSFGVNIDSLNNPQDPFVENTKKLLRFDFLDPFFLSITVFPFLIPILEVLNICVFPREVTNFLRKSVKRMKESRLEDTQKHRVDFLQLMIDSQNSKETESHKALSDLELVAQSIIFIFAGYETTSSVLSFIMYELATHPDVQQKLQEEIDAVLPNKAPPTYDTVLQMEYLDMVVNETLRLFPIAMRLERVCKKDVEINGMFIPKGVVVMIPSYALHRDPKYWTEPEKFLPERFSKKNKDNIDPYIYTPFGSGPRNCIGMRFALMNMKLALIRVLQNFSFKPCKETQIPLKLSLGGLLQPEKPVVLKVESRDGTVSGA

Homo sapiens [25] = experiment: Toxicity in human up to 400 mg/day, po for 14 days; details: in vivo, 336 h
Hepatitis C virus [26] = experiment: Ratio of EC50 for HCV genotype 1b infected in human HuH7 cells in presence of 40% human serum to EC50 for HCV genotype-1b infected in human HuH7 cells; type: functional, Hepacivirus hominis

## CNC(=O)c1c(-c2ccc(F)cc2)oc2ccc(-c3cc(C(=O)NC4(c5ncccn5)CC4)ccc3C)c(F)c12 [BMS-929075]
[1]
  fraction unbound: 0.003
[2]
  bioavailability: > 100%
Hepatitis C virus [3]
  EC50: 5 nM
[4]
  Cmax: 14.7 µM
[5]
  Vd: 0.7 L/kg
[6]
  logD: 5.09
[7]
  fraction unbound: 0.019
[8]
  inhibition (INH): Not Active
Hepatitis C virus [9]
  Activity: Active
[10]
  half-life: 4.7 h
[11]
  CC50: > 12500 nM
[12]
  EC50: 18 nM
[13]
  Tmax: 4 h
Hepatitis C virus [14]
  EC50: 115 nM
[15]
  clearance: 1.7 mL/min/kg
Homo sapiens [16]
  Activity: Non-Toxic
[17]
  CC50: > 50000 nM
Hepatitis C virus [18]
  EC50: 3 nM
[19]
  Kp at 24 h: 1.6
[20]
  IC50: 24000 nM
[21]
  Papp A→B: > 10 ×10⁻⁶ cm/s
[22]
  concentration at 24 h: 1.12 µM
[23]
  Ratio: 10
[24]
  Ratio: 10
Cytochrome P450 3A4
  IC50: > 13000 nM
Homo sapiens [25]
  Activity: Non-Toxic
Hepatitis C virus [26]
  Ratio EC50: 5.5
